Compound activity deposited in PubChem by Johns Hopkins Ion Channel Center.
TRPC4 potent: positive allosteric modulators of TRPC4, primary screen, cell-based, mouse TRPC4beta, HEK293 mu-opioid, Fluo-4 calcium; B-score at 10 µM; hit rate 0.42% among 310,000; Short transient receptor potential channel 4 (Mus musculus), Q9QUQ5; AID 2227, 2009; DAMGO EC20, Fluo-4 Ca2+ flux; stronger effect = higher value;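 active means B-score of calcium response area above 5 SD of library B-scores, with initial fluorescence ratio within 5 SD of library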;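 further: B-score of integrated fluorescence ratio over time as area under calcium response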
Target sequence (Q9QUQ5 whole entry, looked up): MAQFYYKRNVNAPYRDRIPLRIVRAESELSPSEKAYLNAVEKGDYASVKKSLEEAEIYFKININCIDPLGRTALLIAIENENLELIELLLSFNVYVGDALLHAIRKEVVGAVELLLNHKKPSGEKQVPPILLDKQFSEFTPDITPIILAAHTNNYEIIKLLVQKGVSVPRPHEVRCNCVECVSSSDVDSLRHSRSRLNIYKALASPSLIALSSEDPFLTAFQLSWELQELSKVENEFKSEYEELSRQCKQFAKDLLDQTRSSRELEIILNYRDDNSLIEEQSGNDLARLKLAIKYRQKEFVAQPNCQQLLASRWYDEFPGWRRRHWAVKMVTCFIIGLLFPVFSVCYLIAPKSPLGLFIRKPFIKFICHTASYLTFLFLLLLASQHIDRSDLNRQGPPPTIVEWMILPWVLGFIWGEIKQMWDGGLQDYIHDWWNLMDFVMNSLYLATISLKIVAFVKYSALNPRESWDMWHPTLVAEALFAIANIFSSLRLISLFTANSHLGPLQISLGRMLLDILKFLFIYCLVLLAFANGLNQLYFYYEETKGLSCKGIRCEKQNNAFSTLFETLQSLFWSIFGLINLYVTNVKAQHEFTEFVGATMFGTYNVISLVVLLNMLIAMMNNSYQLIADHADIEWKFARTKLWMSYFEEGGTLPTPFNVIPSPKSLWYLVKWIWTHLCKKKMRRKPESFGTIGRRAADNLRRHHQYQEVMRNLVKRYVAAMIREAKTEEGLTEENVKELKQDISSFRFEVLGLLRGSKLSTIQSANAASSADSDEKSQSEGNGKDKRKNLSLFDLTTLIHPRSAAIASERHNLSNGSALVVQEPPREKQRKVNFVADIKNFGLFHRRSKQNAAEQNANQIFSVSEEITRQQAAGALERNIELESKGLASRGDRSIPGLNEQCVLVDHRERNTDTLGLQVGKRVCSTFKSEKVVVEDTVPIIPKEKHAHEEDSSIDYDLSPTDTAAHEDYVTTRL
Kir21 block: inhibitors of mouse Kir2.1 inward-rectifier potassium channel; Inward rectifier potassium channel 2 (Mus musculus), P35561; HEK293-Kir2.1, FluxOR thallium flux fluorescence; stronger effect = lower value; B-score at 10 µM; hit rate 0.85% among 310,000;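 active means fluorescence ratio B-score at or below minus 3 SD of library scores, with starting-brightness B-score within 2 SD, cut at about -4.2 in these data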;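 further: channel flux triggered by added potassium and thallium sulfate stimulus; B-score of peak minus minimum fluorescence over baseline after thallium stimulus; more negative B-score means stronger Kir2.1 block with less thallium influx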
TRPC4 inh: inhibitors of mouse TRPC4 channel, primary screen, Fluo4 calcium, HEK293 TRPC4beta/mu-opioid cells | DAMGO-evoked Fluo4 calcium flux; stronger effect = lower value | B-score at 10 µM | hit rate 0.39% among 300,000;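 active means B-score over 3 SD under the library average, no early fluorescence shift, positive overall ratio signal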
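System: stable TRPC4beta/mu-opioid receptor HEK293 cells; Dosing: single-point compound dosing; Measured by: Fluo4 Ca2+ flux fluorescence; Read-out basis: per-well B score of integrated baseline-normalized Fluo4 ratio.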
TRPC6 inhibitor: mouse TRPC6 channel inhibitors, primary screen, cell-based, HEK293, membrane potential dye; ACh-evoked depolarization; stronger effect = lower value; B-score at 10 µM; hit rate 1.1% among 310,000; AID 2553, 2010;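 active means B-score under library mean minus 3 SD, initial fluorescence not abnormally high, positive integrated signal ratio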;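 further: B-score derived from integrated fluorescence ratio over the kinetic read; more negative B-score means stronger inhibition of depolarization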
TRPC4 act: activators of mouse TRPC4 channel, primary screen, Fluo4 calcium, HEK293 TRPC4beta/mu-opioid cells; Short transient receptor potential channel 4 (Mus musculus), Q9QUQ5; Fluo4 calcium fluorescence; stronger effect = higher value; B-score at 10 µM; hit rate 0.49% among 310,000; AID 2237, 2010;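 active means B-score above 5 SD of library B-scores, and initial fluorescence ratio not above library mean plus 5 SD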;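 further: positive B-score marks a calcium rise read as TRPC4 activation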
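Material: HEK293 stable line with TRPC4beta plus mu-opioid receptor; technique: Fluo4 calcium-sensitive dye fluorescence, kinetic, 1 Hz baseline; timing: Fluo4 dye loading 45 min at room temperature, 110 s recording; controls: assay buffer as low control, maximal DAMGO as high control; read-out: integrated baseline-normalised fluorescence ratio, converted to per-well B score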
TRPC6 activator: mouse TRPC6 channel activators, primary screen, cell-based, HEK293, membrane potential dye; Short transient receptor potential channel 6 (Mus musculus), Q61143; HEK293-TRPC6 membrane potential dye fluorescence; stronger effect = higher value; B-score at 10 µM; hit rate 0.13% among 310,000;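 active means B-score of the integrated fluorescence ratio above library mean plus 3 SD, and starting fluorescence ratio within library mean plus 5 SD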;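 further: higher score means more depolarization so channel activation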
* hit, by the source's call; i = inactive. The list is not random: actives were taken first. Their share in the collection is about 2.9%.

SMILES | TRPC4 potent | Kir21 block | TRPC4 inh | TRPC6 inhibitor | TRPC4 act | TRPC6 activator
Cn1cccc1/C=N/n1c(-c2ccco2)n[nH]c1=S | i | -0.35 | i | i | i | i
CC(C)=Cc1oc2ccc([N+](=O)[O-])cc2c1N1CCOCC1 | i | -1.28 | i | i | i | i
CCCC(=O)Nc1cc(C)c2c(=O)oc3ccccc3c2n1 | i | 1.44 | i | i | i | i
CCOC(=O)N1CCN(C(=O)c2ccccc2N(Cc2ccccc2)S(=O)(=O)c2ccccc2)CC1 | i | -0.29 | i | i | i | i
CC(C)CCOc1ccc(C(=O)NCC(c2ccco2)N(C)C)cc1 (stereo not given) | i | -1.03 | -7* | i | i | i
COc1ccccc1OCC(=O)NCCSCc1ccc(Cl)cc1 | i | -4.71* | i | i | i | i
CN1CCCN(C(=O)c2cc(-c3ccc(Cl)c(Cl)c3Cl)nc3ccccc23)CC1 | i | -4.78* | i | i | 52* | i
Cc1nc(-c2ccccc2)sc1C(=O)O | i | -0.03 | i | i | i | i
COc1cc(CN2CCC(Oc3cc(C(=O)NC4CC4)ccc3OC)CC2)cc(OC)c1 | i | 0.02 | i | i | i | i
CCc1ccc2c(c1)cc(C)c1nnc(SCC(=O)Nc3cc(OC)c(OC)cc3C(=O)O)n12 | i | -0.2 | i | i | i | i
CN(C)CCSc1nc(-c2ccccc2)nc2c1CCCC2 | 20* | -0.84 | i | i | 68* | i
O=c1[nH][nH]c(-c2ccccc2)c1C=Nc1cccc(Cl)c1 | i | -0.16 | i | i | i | i
CC(C)n1c(N2CCN(C(=O)Nc3ccccc3)CC2)nc2ccccc21 | i | -0.66 | i | i | i | i
Cn1c(C(=O)O)cnc1Sc1ncc(C(F)(F)F)cc1Cl | i | -0.03 | i | i | i | i
Cc1cccc(Cn2c(=O)c3c(nc4n3CCCN4Cc3ccccc3)n(C)c2=O)c1 | 20* | -1.32 | i | i | i | i
COc1ccccc1/C=C/CN1CCCC(CCC(=O)NCc2ccccc2F)C1 (stereo not given) | i | 0.07 | -6* | i | 113* | i
CCCC(=O)N1CCc2cc(-c3nc(N)sc3C)ccc21 | i | 0.35 | i | i | 101* | i
Nc1ccc(S(=O)(=O)N2CCCc3ccccc32)cc1 | i | -5.68* | i | i | i | i
COc1ccc(CNCCC(c2ccc(F)cc2)c2ccc(OC(C)C)cc2)cc1OC (stereo not given) | i | -8.98* | i | i | 46* | i
O=C(Nc1ccccc1N1CCN(C(=O)c2ccc(Cl)cc2)CC1)c1ccc([N+](=O)[O-])o1 | i | -0.14 | i | i | i | i
OC(COc1ccc2ccccc2c1)Cn1ccnc1 (stereo not given) | 11* | -1.23 | i | i | i | i
CC1CCCC(C)N1C(=O)COc1ccc([N+](=O)[O-])cc1Cl (stereo not given) | i | 0.77 | i | i | i | i
O=C(Nc1ccc(F)c([N+](=O)[O-])c1)C(=O)c1c(O)[nH]c2ccccc12 | i | 0.3 | i | i | i | i
Cc1ccn(CCC(=O)N2CCc3ccccc32)n1 | i | -0.53 | i | i | i | i
C=CCOc1cccc(/C=N/NC(=O)CN2CCCCC2)c1 | i | -3.2 | i | i | i | i
SMILES | TRPC4 potent | Kir21 block | TRPC4 inh | TRPC6 inhibitor | TRPC4 act | TRPC6 activator
CCOC(=O)C1=NNC(C(=O)c2ccc(Cl)cc2)C1c1ccc(OC)cc1 (stereo not given) | 15* | -0.17 | i | i | i | i
Cc1ccccc1CS(=O)(=O)c1nnc([C@H](CC(C)C)NC(=O)OC(C)(C)C)o1 | i | -2.58 | i | i | i | i
COc1ccc(C)cc1S(=O)(=O)Nc1ccc(F)c(Cl)c1 | 10* | -0.22 | i | i | i | i
Cc1ccccc1-n1c(=O)c2c(n3cnnc13)-c1ccccc1CC21CCCCC1 | 16* | 1.52 | i | i | i | i
COc1ccc(C(CNC(=O)c2ccc(-c3cccc(C(F)(F)F)c3)o2)N2CCOCC2)cc1 (stereo not given) | i | -1.48 | i | i | i | i
Cc1cc(C)c(C(=O)COC(=O)CCn2c(C)csc2=O)cc1C | i | -4.47* | i | i | i | i
N=C(N)SCc1ccccn1 | 38* | -0.29 | i | i | i | i
CCOC(=O)Cn1c(=N)n(Cc2ccccc2)c2ccccc21 | i | -1.28 | i | i | i | i
CCOC(=O)N1CCN(CC(O)COc2c(C)cccc2C)CC1 (stereo not given) | i | -1.46 | i | i | i | i
CCOC(=O)c1c(NC(=O)C2CCCO2)sc(C)c1C (stereo not given) | i | 1.12 | i | i | i | i
CCN1CCN(c2ccc(S(=O)(=O)N3CCCCC3)cc2NC(=O)Cc2ccccc2)CC1 | i | -0.41 | i | i | i | i
COc1ccc(/C=C(\C#N)c2nc3ccccc3[nH]2)cc1O | i | 1.65 | i | i | i | i
CC(C)Cn1c(/C=N/Nc2nc3ccccc3[nH]2)nc2ccccc21 | i | -1.51 | i | i | i | i
Cc1cc(OCCCN2CCCC2)ccc1Cl | 12* | -0.81 | i | i | i | i
